Reference: ChEMBL document CHEMBL3600298, “Antiproliferative and apoptosis-inducing activities of novel naphthalimide-cyclam conjugates through dual topoisomerase (topo) I/II inhibition” (Bioorg Med Chem, 2015)
Activity calls are given as the source filed them. The rule behind the calls is not given here.

How the values were obtained:
HCT-116 = experiment: Cytotoxicity against human HCT116 cells incubated for 24 hrs by sulforhodamine B assay; format: functional, cell-based; conditions: HCT-116, 24 h
A549 = experiment: Cytotoxicity against human A549 cells incubated for 24 hrs by sulforhodamine B assay; format: functional, cell-based; conditions: A549, 24 h
HeLa [1] = experiment: Cytotoxicity against human HeLa cells incubated for 24 hrs by sulforhodamine B assay; format: functional, cell-based
HeLa [2] = experiment: Induction of apoptosis in human HeLa cells at 10 uM incubated for 24 hrs by annexin V-FITC and propidium iodide staining based flow cytometry; format: functional
Summary of the method: (§1)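 HeLa cells seeded at 1 × 10^6 per well and exposed to compound at 10 μM for 24 h. Cells then treated with cold PBS and resuspended in binding buffer. Annexin V-FITC added, followed by 15 min at 4 °C in the dark. Apoptotic cells quantified by annexin V/PI double staining.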

[3] = target: DNA topoisomerase 2-alpha (Homo sapiens) (UniProt P11388); experiment: Inhibition of human topoisomerase 2 assessed as reduction in ATP-dependent kDNA decatenation at 100 uM incubated for 30 mins by ethidium bromide staining based electrophoresis method
Sequence of DNA topoisomerase 2-alpha (Homo sapiens) (P11388 whole entry): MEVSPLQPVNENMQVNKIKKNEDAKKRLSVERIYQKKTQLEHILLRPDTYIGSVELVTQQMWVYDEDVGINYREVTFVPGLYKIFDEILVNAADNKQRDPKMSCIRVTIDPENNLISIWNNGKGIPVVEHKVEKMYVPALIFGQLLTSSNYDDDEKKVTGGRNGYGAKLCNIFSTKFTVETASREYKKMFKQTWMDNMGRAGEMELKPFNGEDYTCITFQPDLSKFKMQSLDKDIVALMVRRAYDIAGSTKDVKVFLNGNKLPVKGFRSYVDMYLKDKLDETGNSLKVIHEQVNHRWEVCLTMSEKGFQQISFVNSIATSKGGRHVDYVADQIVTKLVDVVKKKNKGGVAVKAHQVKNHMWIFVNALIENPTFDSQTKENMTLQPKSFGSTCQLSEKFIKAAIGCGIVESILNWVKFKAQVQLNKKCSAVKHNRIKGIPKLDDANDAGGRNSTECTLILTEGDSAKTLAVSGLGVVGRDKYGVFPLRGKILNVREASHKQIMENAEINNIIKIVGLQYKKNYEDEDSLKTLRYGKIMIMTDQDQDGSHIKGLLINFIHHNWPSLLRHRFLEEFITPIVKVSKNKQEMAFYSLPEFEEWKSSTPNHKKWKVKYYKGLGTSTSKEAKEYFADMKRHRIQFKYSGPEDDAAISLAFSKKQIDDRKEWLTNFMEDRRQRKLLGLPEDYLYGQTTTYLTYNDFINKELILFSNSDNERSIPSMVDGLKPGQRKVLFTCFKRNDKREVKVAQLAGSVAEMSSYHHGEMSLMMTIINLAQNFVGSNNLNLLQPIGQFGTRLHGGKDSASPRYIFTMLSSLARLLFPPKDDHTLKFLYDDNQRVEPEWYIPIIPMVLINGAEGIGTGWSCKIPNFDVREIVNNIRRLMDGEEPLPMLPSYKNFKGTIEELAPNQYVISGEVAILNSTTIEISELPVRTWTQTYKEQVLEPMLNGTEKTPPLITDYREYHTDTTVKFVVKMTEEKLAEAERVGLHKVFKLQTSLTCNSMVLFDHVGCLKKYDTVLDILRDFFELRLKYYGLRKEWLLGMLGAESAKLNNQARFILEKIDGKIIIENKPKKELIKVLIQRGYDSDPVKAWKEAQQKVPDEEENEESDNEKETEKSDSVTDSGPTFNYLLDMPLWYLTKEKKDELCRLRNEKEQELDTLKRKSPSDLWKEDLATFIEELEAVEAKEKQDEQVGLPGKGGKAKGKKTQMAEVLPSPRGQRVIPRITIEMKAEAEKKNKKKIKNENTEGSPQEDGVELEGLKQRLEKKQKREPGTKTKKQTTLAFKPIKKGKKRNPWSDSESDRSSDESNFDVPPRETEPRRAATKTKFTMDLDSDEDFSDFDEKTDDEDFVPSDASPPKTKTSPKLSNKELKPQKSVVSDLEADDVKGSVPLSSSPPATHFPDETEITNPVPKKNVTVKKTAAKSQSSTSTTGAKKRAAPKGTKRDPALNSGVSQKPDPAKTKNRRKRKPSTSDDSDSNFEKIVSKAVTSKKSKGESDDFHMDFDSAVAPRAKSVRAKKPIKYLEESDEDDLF

HeLa [4] = experiment: Induction of apoptosis in human HeLa cells assessed as late apoptotic cells level at 10 uM incubated for 24 hrs by annexin V-FITC and propidium iodide staining based flow cytometry (reference value: 1.81%); format: functional; summary of the method: as §1
Bos taurus [5] = organism: Bos taurus; experiment: Inhibition of calf thymus topoisomerase 1 assessed as reduction in relaxation of supercoiled pBR322 DNA at 100 uM incubated for 30 mins by ethidium bromide staining based electrophoresis method
Summary of the method: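 Calf thymus topo I (0.1 unit) incubated with 0.5 μg supercoiled pBR322 DNA and compound for 30 min at 37 °C in topo I buffer with 0.01% BSA, 20 μL total. Reaction stopped with SDS/loading dye. Samples run on 0.8% agarose in TAE, 35 min at 120 V, then stained with ethidium bromide and imaged under UV.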

HeLa [6] = experiment: Induction of apoptosis in human HeLa cells assessed as early apoptotic cells level at 10 uM incubated for 24 hrs by annexin V-FITC and propidium iodide staining based flow cytometry (reference value: 0.72%); format: functional; summary of the method: as §1
Bos taurus [7] = organism: Bos taurus; experiment: Inhibition of calf thymus topoisomerase 1 assessed as reduction in relaxation of supercoiled pBR322 DNA at 200 uM incubated for 30 mins by ethidium bromide staining based electrophoresis method
Summary of the method: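 Calf thymus topo I, 0.1 units, with 0.5 µg supercoiled pBR322 DNA and compound in topo I buffer with 0.01% BSA, 20 µL total. Incubated 30 min at 37 °C. Reaction stopped with 10% SDS plus loading dye. Run on 0.8% agarose gel in TAE, 35 min at 120 V. Gel stained with ethidium bromide and imaged under UV.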

Calf thymus DNA = experiment: Binding affinity to calf thymus DNA assessed as induction of conformational changes at 20 uM by CD spectroscopy; format: nucleic-acid assay; conditions: Bos taurus
Summary of the method: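 ct-DNA in 20 mM Tris–HCl pH 7.4, concentration set from molar absorption coefficient 6600 M−1 cm−1, A260/A280 above 1.8; 100 μM DNA with 20 μM compound for 2 h at 25 °C; CD spectra recorded 200–400 nm in 1 cm quartz cell.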

With `CN1C(=O)c2cccc3c(NCCN4CCCNCCNCCCNCC4)ccc(c23)C1=O` the IC50 (HCT-116) was 34.1 µM, the IC50 (A549) was 34.3 µM and the IC50 (HeLa [1]) was 13.8 µM.
With `CCCCNc1ccc2c3c(cccc13)C(=O)N(CCCN1CCCNCCNCCCNCC1)C2=O` the IC50 (HCT-116) was > 50 µM, the IC50 (A549) was > 50 µM and the IC50 (HeLa [1]) was > 50 µM.
`CNc1ccc2c3c(cccc13)C(=O)N(CCCN1CCCNCCNCCCNCC1)C2=O` was tested, and the IC50 (HCT-116) was > 50 µM, the IC50 (A549) was > 50 µM and the IC50 (HeLa [1]) was > 50 µM.
With `CCCCCCCCCCCCN1C(=O)c2cccc3c(NCCN4CCCNCCNCCCNCC4)ccc(c23)C1=O` the IC50 (HCT-116) was 18.2 µM, the Activity (HeLa [2]) was >90% and the IC50 (A549) was 18.4 µM. For the same molecule, the inhibition [3] was “Active”, the Activity (HeLa [4]) was 13.54% and the inhibition (Bos taurus [5]) was “Active”. It also gave an Activity (HeLa [6]) of 86.4% and an IC50 (HeLa [1]) of 11.8 µM.
In the case of `CCCCCCCCCCCCNc1ccc2c3c(cccc13)C(=O)N(CCCN1CCCNCCNCCCNCC1)C2=O`, the IC50 (HCT-116) is reported as 13 µM, the Activity (HeLa [2]) is reported as >90% and the IC50 (A549) is reported as 15.8 µM. For the same molecule, the inhibition [3] was “Active”, the Activity (HeLa [4]) was 32.47% and the inhibition (Bos taurus [5]) was “Active”. It also gave an Activity (HeLa [6]) of 59.52% and an IC50 (HeLa [1]) of 9.36 µM.
With `CC[C@@]1(O)C(=O)OCc2c1cc1n(c2=O)Cc2cc3ccccc3nc2-1` the inhibition (Bos taurus [7]) was “Active”.
`C1CNCCNCCCNCCNC1` was tested, and the IC50 (HCT-116) was > 50 µM, the IC50 (A549) was > 50 µM and the IC50 (HeLa [1]) was > 50 µM.
With `CN(C)CCN1C(=O)c2cccc3cc(N)cc(c23)C1=O` [AMONAFIDE] the inhibition [3] was “Active”, the inhibition (Bos taurus [5]) was “Active” and the IC50 (HeLa [1]) was 9.52 µM.
`CCCCCCCCN1C(=O)c2cccc3c(NCCN4CCCNCCNCCCNCC4)ccc(c23)C1=O` was tested, and the IC50 (HCT-116) was 16.7 µM, the Activity (HeLa [2]) was >90% and the IC50 (A549) was 15.8 µM. For the same molecule, the inhibition [3] was “Active”, the Activity (HeLa [4]) was 60.48% and the inhibition (Bos taurus [5]) was “Active”. It also gave an Activity (HeLa [6]) of 39.47% and an IC50 (HeLa [1]) of 10.1 µM.
Molecule `CCCCN1C(=O)c2cccc3c(NCCN4CCCNCCNCCCNCC4)ccc(c23)C1=O` has an IC50 (HCT-116) of 29.2 µM, an IC50 (A549) of 38.9 µM and an IC50 (HeLa [1]) of 19.2 µM.
With `CCCCCCCCNc1ccc2c3c(cccc13)C(=O)N(CCCN1CCCNCCNCCCNCC1)C2=O` the IC50 (HCT-116) was 8.07 µM, the Activity (HeLa [2]) was >90% and the Activity (Calf thymus DNA) was “Active”. The IC50 (A549) was 11.6 µM, the inhibition [3] was “Active” and the Activity (HeLa [4]) was 98.46%. The inhibition (Bos taurus [5]) was “Active”, the Activity (HeLa [6]) was 1.49% and the IC50 (HeLa [1]) was 8.4 µM.
For `COc1cccc2c1C(=O)c1c(O)c3c(c(O)c1C2=O)C[C@@](O)(C(=O)CO)C[C@@H]3O[C@H]1C[C@H](N)[C@H](O)[C@H](C)O1`, the inhibition [3] was “Active”.
